Laboratory results taken from ChEMBL document CHEMBL4138239, “Anti-inflammatory Dimeric 2-(2-Phenylethyl)chromones from the Resinous Wood of Aquilaria sinensis” (J Nat Prod, 2018).

Tests used:
RAW264.7 [1] = test: Antiinflammatory activity in mouse RAW264.7 cells assessed as inhibition of LPS-induced nitric oxide production after 24 hrs by Griess assay; type: functional, cell-based; details: RAW264.7, 24 h
Method in brief: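 RAW264.7 cells were obtained from the Peking Union Medical College Cell Bank and stimulated with LPS. Nitric oxide production was measured in the presence of test compounds. Compounds were made as DMSO stocks, with final DMSO below 0.2%. IC50 values are given as mean ± SD of three independent experiments. A positive control was included.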

RAW264.7 [2] = test: Cytotoxicity against mouse RAW264.7 cells assessed as effect on cell viability up to 80 uM after 24 hrs by MTT assay; type: cell-based; details: raw264.7, 24 h
Method in brief: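 Viability or proliferation of RAW264.7 cells was measured by MTT. Compounds were tested at up to 80 μM alongside LPS treatment for 24 h. They were made as DMSO stocks, with final DMSO below 0.2%. The assay was run to test whether lower NO reflected loss of cells.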

O=c1cc(CCc2ccccc2)oc2c1[C@@H]1c3ccc4c(=O)cc(CCc5ccccc5)oc4c3O[C@@H]([C@@H]1O)[C@H]2O
IC50 (RAW264.7 [1]): 8.6 µM
Activity (RAW264.7 [2]): Non-Toxic

COc1ccc(CCc2cc(=O)c3c(o2)[C@@H](O)[C@@H]2Oc4c(c(O)cc5c(=O)cc(CCc6ccc(OC)cc6)oc45)[C@H]3[C@@H]2O)cc1
IC50 (RAW264.7 [1]): 10.5 µM
Activity (RAW264.7 [2]): Non-Toxic

COc1ccc2oc(CCc3ccc4c(c3)O[C@H]3[C@H](O)[C@@H]4c4c(oc(CCc5ccccc5)cc4=O)[C@@H]3O)cc(=O)c2c1
IC50 (RAW264.7 [1]): 12 µM
Activity (RAW264.7 [2]): Non-Toxic

COc1ccc2oc(CCc3ccc(OC)c4c3[C@@H]3c5c(oc(CCc6ccccc6)cc5=O)[C@@H](O)[C@H](O4)[C@H]3O)cc(=O)c2c1
IC50 (RAW264.7 [1]): 8.5 µM
Activity (RAW264.7 [2]): Non-Toxic

O=c1cc(CCc2ccccc2)oc2c1[C@@H]1c3c(ccc4oc(CCc5ccccc5)cc(=O)c34)O[C@@H]([C@@H]1O)[C@H]2O
IC50 (RAW264.7 [1]): 11.5 µM
Activity (RAW264.7 [2]): Non-Toxic

O=c1cc(CCc2ccccc2)oc2c1[C@H]1c3c(ccc4oc(CCc5ccccc5)cc(=O)c34)O[C@H]([C@H]1O)[C@@H]2O
IC50 (RAW264.7 [1]): 7.6 µM
Activity (RAW264.7 [2]): Non-Toxic

COc1ccc(CCc2cc(=O)c3c(O)c(O)c(O)c(Cl)c3o2)cc1
IC50 (RAW264.7 [1]): 4.4 µM

COc1ccc2oc(CCc3ccc(OC)c4c3[C@H]3c5c(oc(CCc6ccccc6)cc5=O)[C@H](O)[C@@H](O4)[C@@H]3O)cc(=O)c2c1
IC50 (RAW264.7 [1]): 8.5 µM
Activity (RAW264.7 [2]): Non-Toxic

O=c1cc(CCc2ccccc2)oc2c1[C@H]1c3ccc4c(=O)cc(CCc5ccccc5)oc4c3O[C@H]([C@H]1O)[C@@H]2O
IC50 (RAW264.7 [1]): 8.8 µM
Activity (RAW264.7 [2]): Non-Toxic

COc1ccc(CCc2cc(=O)c3c(o2)[C@H](O)[C@H]2Oc4c(OC)ccc(CCc5cc(=O)c6cc(OC)ccc6o5)c4[C@@H]3[C@H]2O)cc1
IC50 (RAW264.7 [1]): 7 µM
Activity (RAW264.7 [2]): Non-Toxic

COc1ccc(CCc2cc(=O)c3c(o2)[C@@H](O)[C@@H]2Oc4ccc5oc(CCc6ccccc6)cc(=O)c5c4[C@H]3[C@@H]2O)cc1
IC50 (RAW264.7 [1]): 9.3 µM
Activity (RAW264.7 [2]): Non-Toxic
